Screening data: PubChem BioAssay, several laboratories
KCNQ1 block = inhibitors of human KCNQ1 channel, primary screen, cell-based, thallium flux, high-throughput | 1.3% of 310,000 active | B-score at 10 µM | CHO-K1 KCNQ1, FluxOR thallium flux fluorescence; hits give high values | Potassium voltage-gated channel subfamily KQT member 1 (Homo sapiens), P51787;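 active = compounds whose thallium flux B-score, printed positive for inhibition, exceeds three library SD while starting fluorescence stays within three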;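 also: channel opened by potassium depolarization with thallium stimulus after 20 min compound exposure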
Target sequence (P51787 whole entry, looked up): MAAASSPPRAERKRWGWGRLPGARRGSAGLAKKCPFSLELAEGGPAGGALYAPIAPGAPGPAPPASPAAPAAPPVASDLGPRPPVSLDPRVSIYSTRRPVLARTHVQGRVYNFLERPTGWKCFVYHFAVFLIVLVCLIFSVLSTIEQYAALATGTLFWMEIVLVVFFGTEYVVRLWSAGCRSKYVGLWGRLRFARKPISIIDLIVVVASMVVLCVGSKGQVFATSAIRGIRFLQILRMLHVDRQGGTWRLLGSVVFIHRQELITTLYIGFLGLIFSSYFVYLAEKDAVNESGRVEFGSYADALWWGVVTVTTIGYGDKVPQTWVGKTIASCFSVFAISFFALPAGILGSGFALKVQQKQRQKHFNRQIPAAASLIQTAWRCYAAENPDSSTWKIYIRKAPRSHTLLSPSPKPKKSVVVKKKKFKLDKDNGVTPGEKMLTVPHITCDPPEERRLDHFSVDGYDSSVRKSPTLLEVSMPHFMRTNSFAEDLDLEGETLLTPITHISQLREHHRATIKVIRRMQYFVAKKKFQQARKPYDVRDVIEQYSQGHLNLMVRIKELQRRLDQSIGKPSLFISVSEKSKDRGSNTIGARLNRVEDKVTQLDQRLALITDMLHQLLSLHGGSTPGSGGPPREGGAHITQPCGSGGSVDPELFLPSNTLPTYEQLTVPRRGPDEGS
KCC2 mod = KCC2 cotransporter modulators, thallium flux, primary screen, cell-based, HEK293 KCC2, FluoZin-2 fluorescence, MLSMR; Solute carrier family 12 member 5 (Homo sapiens), Q9H2X9; B-score of Tl+ flux slope (higher = more flux/activation; lower = inhibition) at 10 µM; KCC2 cells, thallium flux FluoZin-2 fluorescence; 2.2% of 190,000 active;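 active = thallium flux slope and its plate-corrected score both differing from the plate sample mean at a set confidence after two filtering rounds, in either direction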;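 also: slope of fluorescence scaled to starting intensity during 10 to 20 s after thallium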
AI-2 QS mod = Vibrio harveyi AI-2 quorum sensing modulators, primary screen, JMH597 strain, luminescence/OD600 ratio; 0.4% of 300,000 active; Vibrio harveyi JMH597 AI-2 luminescence/OD600 ratio, 9 h; hits give low values; strain lacks LuxN and CqsS sensors; 0 = neutral-control median; activity change, % at 7.5 µM; in the data active = activity change below about -75%, passing the limit was not always enough;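 also: luminescence divided by OD600 gain over 9 h not by final OD600 alone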
Mot1-301 SUMO = yeast Mot1-301 growth rescue at high temperature, primary screen, SUMOylation pathway inhibitor project, S. cerevisiae, ATP luminescence, 38.5C | growth rescue, % at 18.8 µM | 1% of 320,000 active | AID 2716, 2010 | S. cerevisiae Mot1-301 growth rescue; percent above DMSO median, 100 means doubled;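 active = every valid replicate shows activation above 250% relative to neutral control wells; inactive = the rest, any valid replicate at or below 250%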
KCNQ1 pot = potentiators or activators of KCNQ1 channel, primary screen, cell-based, thallium flux, high-throughput. CHO-K1 KCNQ1, thallium flux FluxOR fluorescence; hits give high values. B-score at 10 µM. 0.35% of 310,000 active. AID 2648, 2010;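 active = fluorescence ratio B-score, a plate-corrected score, at least three library SD, with initial intensity B-score within 5 SD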
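assay system = CHO-K1 cells stably expressing KCNQ1 | medium = assay buffer, equal DMSO in all wells | timing = 37 °C overnight plating, 90-min dark dye load, 20-min compound pretreatment | measured by = kinetic FluxOR thallium fluorescence, 10-s 1-Hz baseline, 110-s post-stimulus read | measure = fluorescence change relative to baseline, converted to B score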
hERG protect = hERG rescue from dofetilide block, primary screen, cell-based, CHO-hERG, FluxOR thallium flux, dofetilide IC70; dofetilide IC70 present; activation (rescue from dofetilide block), less the hit threshold, % at 10 µM; 0.51% of 310,000 active; AID 1511, 2009;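 active = activation above the mean of controls blocked by dofetilide plus 5 SD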;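 also: thallium influx through hERG after potassium depolarization seen as dye fluorescence rise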
A number is an active result. Hits are enriched below; roughly 4.2% of the tested compounds scored in any of these assays.

`O=S(=O)(C/C(=C/CO)S(=O)(=O)c1ccccc1)c1ccccc1` gave KCNQ1 block 6, AI-2 QS mod inactive, Mot1-301 SUMO inactive, KCNQ1 pot inactive and hERG protect inactive.
Screening COc1ccc(C2NC(c3ccc(OC)c(OC)c3OC)C(C)C(=O)C2C)c(OC)c1OC (stereo not drawn) returned KCNQ1 block inactive, KCC2 mod inactive, AI-2 QS mod inactive, Mot1-301 SUMO inactive, KCNQ1 pot 10 and hERG protect inactive.
CCc1ccc(Nc2nc3ccccc3c(=O)s2)cc1 was read as KCNQ1 block inactive, KCC2 mod 7.5, AI-2 QS mod inactive, Mot1-301 SUMO inactive, KCNQ1 pot inactive and hERG protect inactive.
`Cc1cc(Br)ccc1NC(=O)CNC(=O)Cn1ncc(Cl)c(Cl)c1=O` gave KCNQ1 block inactive, KCC2 mod inactive, AI-2 QS mod inactive, Mot1-301 SUMO inactive, KCNQ1 pot inactive and hERG protect 4.7.
For O=c1c2cc(Cl)ccc2[nH]c(=S)n1Cc1cccs1 the results were KCNQ1 block inactive, KCC2 mod 19, AI-2 QS mod inactive, Mot1-301 SUMO inactive, KCNQ1 pot 8 and hERG protect inactive.
`C#CCNC(=O)C1=C[C@@H](c2ccc(C(F)(F)F)cc2)[C@H](CCCO)[C@@H](OCC)O1` gave KCNQ1 block inactive, KCC2 mod inactive, AI-2 QS mod inactive, Mot1-301 SUMO inactive, KCNQ1 pot inactive and hERG protect inactive.
Screening CC(NC(=O)c1ccccc1F)c1nnc(SCc2nc3ccccc3c(=O)[nH]2)n1C (stereo not drawn) returned KCNQ1 block inactive, KCC2 mod inactive, AI-2 QS mod inactive, Mot1-301 SUMO 292, KCNQ1 pot inactive and hERG protect inactive.
For Cc1nnc(Sc2cc(NCCO)c([N+](=O)[O-])c3nonc23)s1 the results were KCNQ1 block 8, KCC2 mod inactive, AI-2 QS mod inconclusive, KCNQ1 pot inactive and hERG protect inactive.
`CC(=O)NCc1ccc(S(=O)(=O)N/N=C/c2ccc(Br)cc2)cc1` gave KCNQ1 block inactive, KCC2 mod inactive, AI-2 QS mod inactive, Mot1-301 SUMO inactive, KCNQ1 pot inactive and hERG protect inactive.
O=C(Nc1ncc([N+](=O)[O-])s1)c1ccc2c(c1)OCO2 was read as KCNQ1 block inactive, AI-2 QS mod inactive, Mot1-301 SUMO inactive, KCNQ1 pot inactive and hERG protect inactive.
For CC(C)CC(NC(=O)c1ccc(Cl)cc1)C(=O)OCC(=O)c1ccc2c(c1)NC(=O)CO2 (stereo not drawn) the results were KCNQ1 block inactive, KCC2 mod inactive, AI-2 QS mod inactive, Mot1-301 SUMO inactive, KCNQ1 pot 13 and hERG protect inactive.
`Cc1cc(NC(=O)c2cc3cccc([N+](=O)[O-])c3[nH]2)ccc1F` gave KCNQ1 block 11, KCC2 mod inactive, AI-2 QS mod inactive, Mot1-301 SUMO inactive, KCNQ1 pot inactive and hERG protect inactive.
For COc1cccc(/C=N/Nc2nccnc2Cl)c1O the results were KCNQ1 block inactive, KCC2 mod inactive, AI-2 QS mod inconclusive, KCNQ1 pot inactive and hERG protect inactive.
C/C(=N\Nc1nc2ccccc2[nH]1)c1ccccn1 was read as KCNQ1 block inactive, AI-2 QS mod -86.8, Mot1-301 SUMO inactive, KCNQ1 pot inactive and hERG protect inactive.
Cc1ccc(NC(=S)N2CCn3cccc3C2c2cccnc2)cc1 (stereo not drawn) was read as KCNQ1 block inactive, KCC2 mod inactive, AI-2 QS mod inactive, Mot1-301 SUMO inactive, KCNQ1 pot inactive and hERG protect inactive.
`CN1C(=O)C2C(c3ccc(N(C)C)cc3)=NN(Cc3ccccc3)C2C1=O` (stereo not drawn) gave KCNQ1 block inactive, KCC2 mod inactive, AI-2 QS mod inactive, Mot1-301 SUMO inactive, KCNQ1 pot inactive and hERG protect inactive.
Cc1ccc(NC(=O)Nc2cnccn2)cc1 was read as KCNQ1 block inactive, AI-2 QS mod inactive, Mot1-301 SUMO inactive, KCNQ1 pot inactive and hERG protect inactive.
Screening COc1ccc(C2c3cc(OC)c(OC)cc3CCN2C(=O)c2cccc([N+](=O)[O-])c2)cc1OC (stereo not drawn) returned KCNQ1 block inactive, AI-2 QS mod inactive, Mot1-301 SUMO inactive, KCNQ1 pot inactive and hERG protect inactive.
Screening Cn1c(CNC(=O)c2ccccc2F)nnc1SCc1ccc(Cl)cc1 returned KCNQ1 block inactive, KCC2 mod inactive, AI-2 QS mod inactive, KCNQ1 pot inactive and hERG protect 8.0.
Screening Cc1ccc(NC2CCCN(C(=O)c3cc4ncccn4n3)C2)cc1C (stereo not drawn) returned KCNQ1 block inactive, AI-2 QS mod inactive, Mot1-301 SUMO inactive, KCNQ1 pot inactive and hERG protect inactive.
For C/C(=N/Nc1nc(-c2ccccc2F)nc2ccccc12)c1ccccc1O the results were KCNQ1 block 7, KCC2 mod inactive, AI-2 QS mod inactive, Mot1-301 SUMO inactive, KCNQ1 pot inactive and hERG protect inactive.
`Cn1c(C(=O)N2CCC(C(=O)NCc3ccccc3)CC2)cc2sccc21` gave KCNQ1 block inactive, AI-2 QS mod inactive, Mot1-301 SUMO inactive, KCNQ1 pot inactive and hERG protect inactive.
CC(C)[C@H](NC(=O)c1ccco1)C(=O)OCC(=O)c1ccc2c(c1)NC(=O)CO2 was read as KCNQ1 block inactive, KCC2 mod inactive, AI-2 QS mod inactive, Mot1-301 SUMO inactive, KCNQ1 pot inactive and hERG protect inactive.
Screening COc1ccc(C2C3=C(CC(C)(C)CC3=O)Nc3c2c(=O)[nH]c2nc(C)nn32)cc1 (stereo not drawn) returned KCNQ1 block inactive, KCC2 mod inactive, AI-2 QS mod inactive, Mot1-301 SUMO inactive, KCNQ1 pot inactive and hERG protect inactive.
CC(=O)c1ccc(NC(=O)Nc2ccc([N+](=O)[O-])cc2)cc1 was read as KCNQ1 block 7, KCC2 mod inactive, AI-2 QS mod inactive, Mot1-301 SUMO inactive, KCNQ1 pot inactive and hERG protect inactive.
`CCN(CC)c1ccc(/C=c2\sc3nc4ccccc4n3c2=O)c(O)c1` gave KCNQ1 block 9, KCC2 mod inactive, AI-2 QS mod inactive, KCNQ1 pot inactive and hERG protect inactive.
Cc1cccc(/C=N/NC(=O)c2cc(Br)ccc2O)n1 was read as KCNQ1 block inactive, AI-2 QS mod inactive, Mot1-301 SUMO inactive, KCNQ1 pot 11 and hERG protect inactive.
O=C(N/C=C/c1ccco1)Nc1cccc(Cl)c1 was read as KCNQ1 block 6, KCC2 mod inactive, AI-2 QS mod inactive, Mot1-301 SUMO inactive, KCNQ1 pot inactive and hERG protect inactive.
